Starred links: 1 amine or outer side, 2 acyl side, 3 side chain; linkers in the order of their positions; H or OH if unused. Non-standard residues stand in square brackets, D forms with d. Residues, ends and D or L forms follow the SMILES beside them. X1 = O=C([C@@H](O)[C@H](Cc1ccccc1)N[*:1])[*:2]; Thz(5,5-Me2) = CC1(C)SCN[C@@H]1C(=O)O; Phg = N[C@H](C(=O)O)c1ccccc1; Tle = CC(C)(C)[C@H](N)C(=O)O
Assays:
[1] = biological target: Protease (Human T-cell leukemia virus type I, UniProt Q82134, L40I); experiment: Inhibition of HTLV1 protease L40I mutant
Chain of Protease (Q82134 entry or part of it L40I): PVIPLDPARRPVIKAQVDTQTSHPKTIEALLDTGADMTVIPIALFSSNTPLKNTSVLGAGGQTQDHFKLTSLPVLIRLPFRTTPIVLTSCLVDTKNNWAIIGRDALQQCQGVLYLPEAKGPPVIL
In short: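 HTLV-I protease carrying the L40I substitution, which blocks autolysis and stabilises the enzyme; run by the group's earlier reported protocol; potency given as IC50 in nM.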

[2] = biological target: Protease (Human immunodeficiency virus 1) (UniProt Q9YQ12); experiment: Inhibition of HIV1 protease at 50 nM
Chain of Protease (Human immunodeficiency virus 1) (Q9YQ12 as listed by the source): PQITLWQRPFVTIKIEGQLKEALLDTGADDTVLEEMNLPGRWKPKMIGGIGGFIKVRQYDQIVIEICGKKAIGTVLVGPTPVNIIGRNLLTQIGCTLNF

SMILES | IC50 [1] | inhibition [2]
CC(=O)N[C@H](C(=O)N[C@H](C(=O)N[C@@H](Cc1ccccc1)[C@H](O)C(=O)N1CSC(C)(C)[C@H]1C(=O)NC(C)C(C)(C)C)C(C)(C)C)c1ccccc1 (stereo not given in full) | 106 nM | > 98%
CCC(=O)N[C@H](C(=O)N[C@H](C(=O)N[C@@H](Cc1ccccc1)[C@H](O)C(=O)N1CSC(C)(C)[C@H]1C(=O)NCC1CC1)C(C)(C)C)c1ccccc1 | 145 nM | > 98%
CC(C)CCNC(=O)[C@H]1N(C(=O)[C@@H](O)[C@H](Cc2ccccc2)NC(=O)[C@@H](NC(=O)[C@@H](NC(=O)CC(C)C)c2ccccc2)C(C)(C)C)CSC1(C)C | 107 nM | > 98%
CCC(=O)N[C@H](C(=O)N[C@H](C(=O)N[C@@H](Cc1ccccc1)[C@H](O)C(=O)N1CSC(C)(C)[C@H]1C(=O)NC(C)C(C)(C)C)C(C)(C)C)c1ccccc1 (stereo not given in full) | 103 nM | > 98%
CC(C)(C)CNC(=O)[C@H]1N(C(=O)[C@@H](O)[C@H](Cc2ccccc2)NC(=O)[C@@H](NC(=O)[C@@H](NC(=O)C(C)(C)C)c2ccccc2)C(C)(C)C)CSC1(C)C | 97 nM | > 98%
CC(C)CNC(=O)[C@H]1N(C(=O)[C@@H](O)[C@H](Cc2ccccc2)NC(=O)[C@@H](NC(=O)[C@@H](NC(=O)C(C)(C)C)c2ccccc2)C(C)(C)C)CSC1(C)C | 83 nM | > 98%
CC(C)CC(=O)N[C@H](C(=O)N[C@H](C(=O)N[C@@H](Cc1ccccc1)[C@H](O)C(=O)N1CSC(C)(C)[C@H]1C(=O)NC(C)C(C)C)C(C)(C)C)c1ccccc1 (stereo not given in full) | 107 nM | > 98%
CC(C)(C)[C@H](NC(=O)[C@@H](NC(=O)C1CC1)c1ccccc1)C(=O)N[C@@H](Cc1ccccc1)[C@H](O)C(=O)N1CSC(C)(C)[C@H]1C(=O)NCC1CC1 | 142 nM | > 98%
CC(C)C(=O)N[C@H](C(=O)N[C@H](C(=O)N[C@@H](Cc1ccccc1)[C@H](O)C(=O)N1CSC(C)(C)[C@H]1C(=O)NCC1CC1)C(C)(C)C)c1ccccc1 | 134 nM | > 98%
CCC(=O)N[C@H](C(=O)N[C@H](C(=O)N[C@@H](Cc1ccccc1)[C@H](O)C(=O)N1CSC(C)(C)[C@H]1C(=O)NCC(C)(C)C)C(C)(C)C)c1ccccc1 | 98 nM | > 98%
CCC(=O)N[C@H](C(=O)N[C@H](C(=O)N[C@@H](Cc1ccccc1)[C@H](O)C(=O)N1CSC(C)(C)[C@H]1C(=O)NC(C)C(C)C)C(C)(C)C)c1ccccc1 (stereo not given in full) | 129 nM | > 98%
CC(C)C(=O)N[C@H](C(=O)N[C@H](C(=O)N[C@@H](Cc1ccccc1)[C@H](O)C(=O)N1CSC(C)(C)[C@H]1C(=O)NC(C)C(C)(C)C)C(C)(C)C)c1ccccc1 (stereo not given in full) | 84 nM | > 98%
CC[C@H](C)[C@H](NC(=O)[C@H]1N(C(=O)[C@@H](O)[C@H](Cc2ccccc2)NC(=O)[C@@H](NC(=O)[C@@H](NC(C)=O)c2ccccc2)C(C)(C)C)CSC1(C)C)C(N)=O (Ac-[Phg][Tle][X1][Thz(5,5-Me2)]I-NH2) | 144 nM | > 98%
CC(NC(=O)[C@H]1N(C(=O)[C@@H](O)[C@H](Cc2ccccc2)NC(=O)[C@@H](NC(=O)[C@@H](NC(=O)C(C)(C)C)c2ccccc2)C(C)(C)C)CSC1(C)C)C(C)(C)C (stereo not given in full) | 97 nM | > 98%
CC(C)CNC(=O)[C@H]1N(C(=O)[C@@H](O)[C@H](Cc2ccccc2)NC(=O)[C@@H](NC(=O)[C@@H](NC(=O)C(C)C)c2ccccc2)C(C)(C)C)CSC1(C)C | 94 nM | > 98%
